Test results: ChEMBL document CHEMBL1649418, “Pyrimidine derivatives as potent and selective A3 adenosine receptor antagonists” (J Med Chem, 2011)

Assays:
Assay type in all cases: cell-based
[1] = molecular target: T1, Adenosine receptor A2b (Homo sapiens) (UniProt P29275); test: Displacement of [3H]DPCPX from human adenosine A2B receptor expressed in HEK293 cells at 0.1 uM by liquid scintillation counting
T1 sequence (whole entry): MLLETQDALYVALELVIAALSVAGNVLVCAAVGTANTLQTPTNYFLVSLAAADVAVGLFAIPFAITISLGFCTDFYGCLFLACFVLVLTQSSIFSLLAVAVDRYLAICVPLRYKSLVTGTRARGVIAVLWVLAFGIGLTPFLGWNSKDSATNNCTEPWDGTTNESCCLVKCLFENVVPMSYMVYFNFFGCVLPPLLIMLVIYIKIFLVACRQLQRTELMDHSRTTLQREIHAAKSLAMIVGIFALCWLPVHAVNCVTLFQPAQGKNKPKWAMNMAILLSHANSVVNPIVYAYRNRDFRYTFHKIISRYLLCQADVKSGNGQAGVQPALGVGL
In short: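 HEK-293 membranes (18 μg) were incubated with [3H]DPCPX (35 nM) at 25 °C for 30 min, with six concentrations from 0.1 nM to 1 μM. Nonspecific binding was defined with 400 μM NECA. Filters were washed six times with ice-cold buffer and counted by scintillation. Ki (Cheng–Prusoff) is mean ± SEM, n=3; % displacement at 0.1 μM is n=2.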

[2] = molecular target: T2, Adenosine receptor A1 (Homo sapiens) (UniProt P30542); test: Displacement of [3H]DPCPX from human adenosine A1 receptor expressed in CHO cells at 0.1 uM by liquid scintillation counting
T2 sequence (whole entry): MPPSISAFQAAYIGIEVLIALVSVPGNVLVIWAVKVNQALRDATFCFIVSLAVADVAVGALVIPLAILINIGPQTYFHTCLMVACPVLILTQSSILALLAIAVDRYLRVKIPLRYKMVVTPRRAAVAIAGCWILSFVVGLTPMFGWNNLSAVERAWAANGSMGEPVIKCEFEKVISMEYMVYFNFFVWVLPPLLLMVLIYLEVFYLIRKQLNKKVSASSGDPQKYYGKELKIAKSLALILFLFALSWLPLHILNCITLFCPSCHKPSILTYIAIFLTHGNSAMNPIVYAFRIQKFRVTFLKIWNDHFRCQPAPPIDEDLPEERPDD
In short: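 Transfected CHO cell membranes (15 μg) were incubated with [3H]DPCPX at 25 °C for 60 min, with six test concentrations from 0.1 nM to 1 μM. Nonspecific binding was defined with 10 μM R-PIA. Filters were washed four times with ice-cold buffer before scintillation counting. Ki (Cheng–Prusoff) is mean ± SEM, n=3; % displacement at 0.1 μM is n=2.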

[3] = molecular target: Adenosine receptor A2a (Homo sapiens, UniProt P29274); test: Displacement of [3H][…] from human adenosine A2A receptor expressed in human HeLa cells at 0.1 uM by liquid scintillation counting
In short: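 Nonspecific binding was defined with 50 μM NECA. Filters were washed four times with ice-cold buffer, then counted by scintillation. Ki (Cheng–Prusoff) is mean ± SEM, n=3; % displacement at 0.1 μM is n=2.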

[4] = molecular target: T3, Adenosine receptor A3 (Homo sapiens) (UniProt P0DMS8); test: Displacement of [3H]NECA from human adenosine A3 receptor expressed in human HeLa cells at 0.1 uM by liquid scintillation counting
T3 sequence (whole entry): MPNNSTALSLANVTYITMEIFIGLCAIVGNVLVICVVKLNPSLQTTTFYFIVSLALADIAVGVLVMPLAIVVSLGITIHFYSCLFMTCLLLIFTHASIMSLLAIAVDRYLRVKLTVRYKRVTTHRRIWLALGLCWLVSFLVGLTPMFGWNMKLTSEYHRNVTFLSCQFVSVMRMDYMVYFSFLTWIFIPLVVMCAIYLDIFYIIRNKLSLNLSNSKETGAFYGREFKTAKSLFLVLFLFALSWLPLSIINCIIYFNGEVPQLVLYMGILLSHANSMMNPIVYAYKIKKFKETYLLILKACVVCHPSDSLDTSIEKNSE
In short: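 HeLa membranes (90 μg) carrying hA3AR were incubated with [3H]NECA (30 nM) at 25 °C for 180 min, with six concentrations from 0.1 nM to 1 μM. Nonspecific binding was defined with 100 μM R-PIA. Filters were washed six times and counted by scintillation. Ki (Cheng–Prusoff) is mean ± SEM, n=3; % displacement at 0.1 μM is n=2.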

[5] = molecular target: T4, Adenosine receptor A3 (Homo sapiens, UniProt P0DMS8); test: Displacement of [3H]NECA from human adenosine A3 receptor expressed in human HeLa cells by liquid scintillation counting
T4 sequence (P0DMS8 whole entry): T3 sequence (whole entry)
In short: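 HeLa membranes (90 μg) carrying hA3AR were incubated with [3H]NECA (30 nM) at 25 °C for 180 min, with six concentrations from 0.1 nM to 1 μM. Nonspecific binding was defined with 100 μM R-PIA. Filters were washed six times and counted by scintillation.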

Chain of Adenosine receptor A2a (P29274 whole entry): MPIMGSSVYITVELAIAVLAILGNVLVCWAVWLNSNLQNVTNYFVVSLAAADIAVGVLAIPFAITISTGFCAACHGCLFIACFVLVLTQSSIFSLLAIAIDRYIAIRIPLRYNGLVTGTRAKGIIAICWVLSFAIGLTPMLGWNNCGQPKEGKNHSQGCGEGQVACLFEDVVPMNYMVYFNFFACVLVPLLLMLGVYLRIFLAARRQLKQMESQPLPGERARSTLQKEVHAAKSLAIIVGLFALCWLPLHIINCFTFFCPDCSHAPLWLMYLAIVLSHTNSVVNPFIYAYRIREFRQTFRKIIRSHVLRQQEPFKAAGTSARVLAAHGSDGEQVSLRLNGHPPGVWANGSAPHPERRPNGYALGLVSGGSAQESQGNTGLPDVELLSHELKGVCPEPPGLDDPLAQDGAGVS

Row | inhibition [1] | inhibition [2] | inhibition [3] | inhibition [4] | Ki ([5]; read-out: Ki) | Ki ([5]; read-out: pKi (converted)) | Compound
1 | 4% | 1% | 1% | – | 0.0563 µM | 0.257 µM | COc1ccc(-c2cc(NC(=O)C3CCCCC3)nc(-c3ccc(OC)cc3OC)n2)c(OC)c1
2 | 1% | 1% | 7% | 20% | – | – | COc1ccc(-c2cc(-c3ccc(OC)cc3)nc(NC(C)=O)n2)cc1
3 | 1% | 1% | 2% | 9% | – | – | COc1ccc(-c2cc(-c3ccc(OC)cc3OC)nc(NC(C)=O)n2)c(OC)c1
4 | 2% | 18% | 5% | 27% | – | – | CCCC(=O)Nc1nc(-c2ccc(F)cc2)cc(-c2ccc(F)cc2)n1
5 | 6% | 3% | 1% | 12% | – | – | CCCC(=O)Nc1cc(-c2ccc(C(F)(F)F)cc2)nc(-c2ccc(C(F)(F)F)cc2)n1
6 | 2% | 21% | 13% | 22% | – | – | CCC(=O)Nc1nc(-c2ccccc2OC)cc(-c2ccccc2OC)n1
7 | 2% | 1% | 2% | – | 0.0524 µM | – | CCC(CC)C(=O)Nc1cc(-c2ccc(OC)cc2OC)nc(-c2ccc(OC)cc2OC)n1
8 | 15% | 14% | 16% | 1% | – | – | CCCC(=O)Nc1nc(-c2ccc(OC)cc2OC)cc(-c2ccc(OC)cc2OC)n1
9 | 3% | 16% | 2% | – | 0.059 µM | – | CCCC(=O)Nc1cc(-c2ccc(C)cc2)nc(-c2ccc(C)cc2)n1
10 | 1% | 5% | 1% | – | 0.0321 µM | – | COc1ccc(-c2cc(NC(=O)C3CCCCC3)nc(-c3ccc(OC)cc3)n2)cc1
11 | 8% | 6% | 14% | – | 0.0113 µM | – | CCC(=O)Nc1cc(-c2ccc(OC)cc2OC)nc(-c2ccc(OC)cc2OC)n1
12 | 1% | 1% | 14% | – | 0.0241 µM | – | COc1ccccc1-c1cc(NC(C)=O)nc(-c2ccccc2OC)n1
13 | 1% | 2% | 1% | – | 0.133 µM | – | CCCC(=O)Nc1cc(-c2ccc(C(C)=O)cc2)nc(-c2ccc(C(C)=O)cc2)n1
14 | 3% | 1% | 1% | – | 0.0436 µM | – | CCC(=O)Nc1cc(-c2ccc(SC)cc2)nc(-c2ccc(SC)cc2)n1
15 | 1% | 18% | 1% | – | 0.0159 µM | – | COc1ccc(-c2cc(NC(=O)C(C)C)nc(-c3ccc(OC)cc3OC)n2)c(OC)c1
16 | 8% | 3% | 6% | – | 0.0581 µM | – | CCC(CC)C(=O)Nc1cc(-c2ccc(OC)cc2)nc(-c2ccc(OC)cc2)n1
17 | 3% | 5% | 1% | – | 0.0122 µM | – | COc1ccc(-c2cc(NC(=O)C(C)C)nc(-c3ccc(OC)cc3)n2)cc1
18 | 1% | 16% | 21% | – | 0.103 µM | – | CCCC(=O)Nc1cc(-c2ccc(Cl)cc2)nc(-c2ccc(Cl)cc2)n1
19 | 14% | 18% | 12% | – | 0.0102 µM | – | CCCC(=O)Nc1cc(-c2ccc(OC)cc2OC)nc(-c2ccc(OC)cc2OC)n1

Further lines, the molecule ahead of its results:

Row | Compound | inhibition [1] | inhibition [2] | inhibition [3] | inhibition [4] | Ki ([5]; read-out: Ki) | Ki ([5]; read-out: pKi (converted))
20 | CC(=O)Nc1nc(-c2ccoc2)cc(-c2ccoc2)n1 | 1% | 1% | 1% | 1% | – | –
21 | CCCC(=O)Nc1nc(-c2ccoc2)cc(-c2ccoc2)n1 | 0% | 11% | 17% | 21% | – | –
22 | CC(=O)Nc1nc(-c2ccsc2)cc(-c2ccsc2)n1 | 1% | 2% | 2% | 1% | – | –
23 | CC(=O)Nc1cc(-c2ccc(C(F)(F)F)cc2)nc(-c2ccc(C(F)(F)F)cc2)n1 | 1% | 1% | 1% | – | 0.126 µM | –
24 | CSc1ccc(-c2cc(NC(C)=O)nc(-c3ccc(SC)cc3)n2)cc1 | 2% | 1% | 1% | – | 0.0713 µM | –
25 | CC(=O)Nc1nc(-c2ccc(Cl)cc2)cc(-c2ccc(Cl)cc2)n1 | 1% | 2% | 2% | 1% | – | –
26 | CCC(=O)Nc1nc(-c2cccs2)cc(-c2cccs2)n1 | 2% | 24% | 25% | 21% | – | –
27 | CC(=O)Nc1nc(/C=C/c2ccccc2)cc(/C=C/c2ccccc2)n1 | 1% | 1% | 15% | 4% | – | –
28 | CCC(=O)Nc1nc(-c2ccc(C(F)(F)F)cc2)cc(-c2ccc(C(F)(F)F)cc2)n1 | 9% | 2% | 12% | 2% | – | –
29 | CCCC(=O)Nc1nc(-c2ccco2)cc(-c2ccco2)n1 | 15% | 17% | 23% | 1% | – | –
30 | CCC(=O)Nc1cc(-c2ccc(C(C)=O)cc2)nc(-c2ccc(C(C)=O)cc2)n1 | 2% | 1% | 1% | – | 0.0439 µM | –
31 | CCC(=O)Nc1nc(-c2ccc(C)cc2)cc(-c2ccc(C)cc2)n1 | 3% | 1% | 1% | – | 0.157 µM | –
32 | COc1ccc(-c2cc(NC(C)=O)nc(-c3ccc(OC)cc3)n2)cc1 | 4% | 1% | 10% | – | – | –
33 | CC(=O)Nc1cc(-c2ccc(Cl)cc2)nc(-c2ccc(Cl)cc2)n1 | 1% | 1% | 10% | – | 0.0633 µM | –
34 | CC(=O)Nc1cc(/C=C/c2ccccc2)nc(/C=C/c2ccccc2)n1 | 1% | 1% | 13% | – | 0.0156 µM | –
35 | CC(=O)Nc1nc(-c2ccc3c(c2)OCO3)cc(-c2ccc3c(c2)OCO3)n1 | 1% | 1% | 15% | – | 0.101 µM | –
36 | CCC(=O)Nc1cc(/C=C/c2ccccc2)nc(/C=C/c2ccccc2)n1 | 2% | 17% | 2% | – | 0.0469 µM | –
37 | CCC(=O)Nc1nc(-c2ccco2)cc(-c2ccco2)n1 | 21% | 24% | 15% | – | 1.9 µM | –
38 | CC(=O)Nc1nc(-c2ccc(C)cc2)cc(-c2ccc(C)cc2)n1 | 3% | 3% | 6% | – | 0.0473 µM | –
39 | CC(=O)Nc1cc(-c2ccc(C(C)=O)cc2)nc(-c2ccc(C(C)=O)cc2)n1 | 16% | 10% | 13% | – | 0.0252 µM | –
40 | CCC(=O)Nc1nc(/C=C/c2ccccc2)cc(/C=C/c2ccccc2)n1 | 1% | 1% | 1% | – | 0.142 µM | –
